Laboratory results: ChEMBL document CHEMBL1143766, “Mono- and disalicylic acid derivatives: PTP1B inhibitors as potential anti-obesity drugs” (Bioorg Med Chem, 2007)

How the values were obtained:
[1] = target: T1, Tyrosine-protein phosphatase non-receptor type 1 (Homo sapiens, UniProt P18031); assay: Inhibition of PTP1B
T1 sequence (P18031 whole entry): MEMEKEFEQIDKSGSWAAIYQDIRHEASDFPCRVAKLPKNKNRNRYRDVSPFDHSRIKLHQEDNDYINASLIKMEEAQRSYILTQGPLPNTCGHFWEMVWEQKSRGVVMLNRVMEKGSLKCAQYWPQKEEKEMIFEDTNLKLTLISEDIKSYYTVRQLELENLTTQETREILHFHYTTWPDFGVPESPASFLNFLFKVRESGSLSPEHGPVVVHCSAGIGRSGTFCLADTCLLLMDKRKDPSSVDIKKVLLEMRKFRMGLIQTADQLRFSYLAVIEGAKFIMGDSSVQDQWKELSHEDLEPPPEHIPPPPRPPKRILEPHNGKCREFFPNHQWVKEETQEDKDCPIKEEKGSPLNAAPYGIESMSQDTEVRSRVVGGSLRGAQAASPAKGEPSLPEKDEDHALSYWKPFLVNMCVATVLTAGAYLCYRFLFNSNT
Procedure, shortened: (§1)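 Enzymes expressed in E. coli and purified: native PTP1B at 2.1 µg/mL, SHP-1 catalytic domain at 5 µg/mL. Buffer 100 mM Hepes, 5 mM EDTA, pH 7.0, 37 °C. Enzyme preincubated 10 min with inhibitor in DMSO, then 2 mM pNPP (final) added. Reaction 3 min, quenched with NaOH, p-nitrophenol read at 405 nm. IC50 taken over a range of inhibitor concentrations.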

[2] = tested on: Mus musculus; assay: Effect on glucose level in HFD-fed C57BL/6J Jms Slc DIO mouse plasma at 5 g/kg of diet after 28 days; assay type: functional
Procedure, shortened: (§2)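 DIO mice (HFD 8 weeks, then drug in powdered HFD at 5 g/kg diet for 4 weeks) fasted 8 h at the end. Secobarbital 40 mg/kg ip, cardiac-puncture blood into EDTA, plasma spun at 5000g, 10 min, 4 °C and frozen. Enzymatic colour kits, 37 °C. Glucose: 5 min, A505. TG and cholesterol: 5 min, A600. NEFA: 20 min, A550. Means ± SEM, n = 8–9.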

[3] = tested on: Mus musculus; assay: Effect on nonesterified fatty acid level in HFD-fed C57BL/6J Jms Slc DIO mouse plasma at 5 g/kg of diet after 28 days; assay type: functional; procedure, shortened: as §2
[4] = tested on: Mus musculus; assay: Effect on liver weight in HFD-fed C57BL/6J Jms Slc DIO mouse at 5 g/kg of diet after 28 days; assay type: functional
Procedure, shortened: (§3)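 Male C57BL/6J Jms Slc mice (4 weeks old, 17–19 g), acclimatized 1 week on LFD, then HFD for 8 weeks to induce obesity. Next 4 weeks on powdered HFD with compound kneaded in at 5 g/kg diet (0.5% w/w), dissolved with 2 equiv NaOH in water. Vehicle diet was kneaded with the same volume of water. n = 9/group, LFD lean control n = 8. Body weight recorded every other day. Means ± SEM.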

[5] = tested on: Mus musculus; assay: Effect on total cholesterol in HFD-fed C57BL/6J Jms Slc DIO mouse plasma at 5 g/kg of diet after 28 days; assay type: functional; procedure, shortened: as §2
[6] = tested on: Mus musculus; assay: Effect on triglyceride level in HFD-fed C57BL/6J Jms Slc DIO mouse plasma at 5 g/kg of diet after 28 days; assay type: functional; procedure, shortened: as §2
[7] = target: Tyrosine-protein phosphatase non-receptor type 6 (Homo sapiens, UniProt P29350); assay: Inhibition of SHP-1 catalytic domain; procedure, shortened: as §1
[8] = target: T2, Tyrosine-protein phosphatase non-receptor type 2 (Homo sapiens, UniProt P17706); assay: Inhibition of TC-PTP
T2 sequence (P17706 whole entry): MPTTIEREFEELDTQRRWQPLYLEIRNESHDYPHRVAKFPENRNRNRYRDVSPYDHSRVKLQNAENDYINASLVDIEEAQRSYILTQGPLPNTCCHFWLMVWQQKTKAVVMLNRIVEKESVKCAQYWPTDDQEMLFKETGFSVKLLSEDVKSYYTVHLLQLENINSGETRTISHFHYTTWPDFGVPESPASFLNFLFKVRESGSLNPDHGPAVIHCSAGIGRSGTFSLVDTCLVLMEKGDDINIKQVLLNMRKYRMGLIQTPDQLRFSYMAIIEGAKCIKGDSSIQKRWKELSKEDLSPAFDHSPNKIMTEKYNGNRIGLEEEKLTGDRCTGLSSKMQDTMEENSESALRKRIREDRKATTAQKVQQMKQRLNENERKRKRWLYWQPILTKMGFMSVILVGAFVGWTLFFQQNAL
Procedure, shortened: (§4)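 Commercial LAR-D1 (membrane-proximal catalytic domain) and TC-PTP, each at 33 U/mL. Run at 37 °C in 100 mM Hepes, 5 mM EDTA, pH 7.0. Inhibitor in DMSO preincubated 10 min before 2 mM pNPP (final) added. After 3 min, quenched with NaOH and A405 read. IC50 from a range of inhibitor concentrations.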

[9] = Inhibition of LAR-D1; parameters: species or system Homo sapiens; procedure, shortened: as §4
[10] = tested on: Mus musculus; assay: Effect on body weight in HFD-fed C57BL/6J Jms Slc DIO mouse at 5 g/kg of diet after 28 days; assay type: functional; procedure, shortened: as §3
[11] = target: T3, Tyrosine-protein phosphatase 1 (Saccharomyces cerevisiae S288c, UniProt P25044); assay: Inhibition of yeast PTP1
T3 sequence (P25044 whole entry): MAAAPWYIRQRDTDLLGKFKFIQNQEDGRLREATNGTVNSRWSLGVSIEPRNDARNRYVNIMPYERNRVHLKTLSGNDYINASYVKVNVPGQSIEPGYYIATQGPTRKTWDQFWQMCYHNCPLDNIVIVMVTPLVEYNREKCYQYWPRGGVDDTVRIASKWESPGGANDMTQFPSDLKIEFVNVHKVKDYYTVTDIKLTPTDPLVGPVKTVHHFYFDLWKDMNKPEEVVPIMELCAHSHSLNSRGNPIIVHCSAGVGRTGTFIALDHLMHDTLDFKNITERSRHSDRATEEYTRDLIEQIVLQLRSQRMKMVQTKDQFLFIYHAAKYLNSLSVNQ
Procedure, shortened: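 Yeast PTPase YPTP1 at 30 ng/mL. pNPP hydrolysis at 37 °C, pH 7.0 Hepes/EDTA buffer, 10 min inhibitor preincubation, 2 mM pNPP final, 3 min reaction, NaOH stop, A405. IC50 derived from activity across inhibitor concentrations.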

[12] = tested on: Mus musculus; assay: Effect on adipose epididymal tissue weight in HFD-fed C57BL/6J Jms Slc DIO mouse at 5 g/kg of diet after 28 days; assay type: functional; procedure, shortened: as §3
[13] = tested on: Mus musculus; assay: Effect on adipose retroperitoneal tissue weight in HFD-fed C57BL/6J Jms Slc DIO mouse at 5 g/kg of diet after 28 days; assay type: functional; procedure, shortened: as §3

Chain of Tyrosine-protein phosphatase non-receptor type 6 (P29350 whole entry, the tested form may be a part): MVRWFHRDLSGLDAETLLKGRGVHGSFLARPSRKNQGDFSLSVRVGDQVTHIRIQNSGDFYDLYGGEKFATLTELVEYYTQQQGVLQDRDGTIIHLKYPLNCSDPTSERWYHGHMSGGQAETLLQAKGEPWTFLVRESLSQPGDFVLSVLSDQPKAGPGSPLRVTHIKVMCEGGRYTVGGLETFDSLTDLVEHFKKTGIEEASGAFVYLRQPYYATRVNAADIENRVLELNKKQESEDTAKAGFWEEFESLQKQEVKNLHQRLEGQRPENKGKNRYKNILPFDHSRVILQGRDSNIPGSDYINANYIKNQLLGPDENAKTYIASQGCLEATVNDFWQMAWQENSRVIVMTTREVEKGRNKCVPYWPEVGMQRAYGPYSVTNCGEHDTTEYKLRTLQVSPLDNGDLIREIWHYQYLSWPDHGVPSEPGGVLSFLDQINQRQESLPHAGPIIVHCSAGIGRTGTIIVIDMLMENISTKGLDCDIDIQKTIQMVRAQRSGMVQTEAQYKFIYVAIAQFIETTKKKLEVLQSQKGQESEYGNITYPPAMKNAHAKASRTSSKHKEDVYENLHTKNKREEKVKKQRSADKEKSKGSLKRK

Compound	IC50 [1] [µM]	also measured
O=C(O)c1cc(-c2ccccc2)ccc1O	1280	
O=C(O)c1cc(Cc2cc(C(=O)O)c(O)c(-c3ccccc3)c2)cc(-c2ccccc2)c1O		Activity [2]: 300 mg/dL; Activity [3]: 0.24 mEq/L; Activity [4]: 1.03 g; Activity [5]: 129 mg/dL; Activity [6]: 42 mg/dL
O=C(O)c1cc(F)cc(Cc2cc(F)cc(C(=O)O)c2O)c1O	215	
O=Cc1cc(C(=O)O)c(O)c(C2CCCO2)c1 (stereo not drawn)	380	
O=C(O)c1cc(F)ccc1O	> 1000	
O=Cc1ccc(O)c(C(=O)O)c1	> 1000	
O=C(O)Cc1cc(O)c(CC(=O)O)cc1O	> 1000	
O=C(O)c1cc2ccccc2cc1O	> 1000	
O=C(O)c1cccc(-c2ccccc2)c1O	859	
O=C(O)c1cc(Cc2ccccc2)ccc1O	1180	
O=C(O)c1cccc(Cc2ccccc2)c1O	403	
O=C(O)c1cc(-c2ccccc2)cc(Br)c1O	351	
O=C(O)c1cccc(Br)c1O	> 1000	
O=C(O)c1ccc2ccccc2c1O [CARBOXYNAPHTHOL]	850	
O=C(O)c1cc(S(=O)(=O)O)ccc1O [SULFOSALICYLIC]	> 1000	

Second part, led by results:

IC50 [1] [µM]	Compound	also measured
19	O=C(O)c1cc(-c2ccccc2)cc(Cc2cc(-c3ccccc3)cc(C(=O)O)c2O)c1O	IC50 [7]: 37 µM; Ki [7]: 9.7 µM; IC50 [8]: 156 µM; Ki [8]: 89 µM; Activity [2]: 280 mg/dL; IC50 [9]: > 2000 µM; Activity [10]: 28.9 g; IC50 [11]: 86 µM; Activity [3]: 0.14 mEq/L; Activity [12]: 0.83 g; Activity [4]: 1.07 g; Activity [13]: 0.26 g; Activity [5]: 133 mg/dL; Activity [6]: 48 mg/dL; Ki [1]: 6.5 µM
67	O=C(O)c1cc(-c2ccco2)cc(Cc2cc(-c3ccco3)cc(C(=O)O)c2O)c1O	
27	O=C(O)c1cc(-c2cccs2)cc(Cc2cc(-c3cccs3)cc(C(=O)O)c2O)c1O	
153	O=C(O)c1cc(Cc2ccccc2)cc(Br)c1O	
57	O=C(O)c1cc(-c2ccccc2)cc(Cc2ccccc2)c1O	
91	O=C(O)c1cc(Cc2ccccc2)cc(Cc2ccccc2)c1O	
149	O=C(O)c1cc(Br)cc(Cc2cc(Br)cc(C(=O)O)c2O)c1O	
148	O=C(O)c1cc(Br)cc(Cc2ccccc2)c1O	
65	O=C(O)c1cc(Cc2ccccc2)cc(-c2ccccc2)c1O	IC50 [7]: 129 µM; IC50 [8]: 540 µM; IC50 [9]: > 2000 µM; IC50 [11]: 271 µM
84	O=C(O)c1cc(-c2ccccc2)cc(-c2ccccc2)c1O	
